Results reported in ChEMBL document CHEMBL4325893, “Synthesis and antibacterial profiles of targeted triclosan derivatives” (2019).
Values after ≈ are worked out from the molar mass of the structure shown.

Columns and labels:
[1] = system: Aeromonas hydrophila; test: Antibacterial activity against Aeromonas hydrophila OCC 778 after 18 hrs; format: functional; details: OCC 778, 18 h
Summary of the method: (§1)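 Broth microdilution in Nutrient Broth No. 2; stocks in ethanol diluted to 0.01–128 µg/ml (triclosan) or 0.25–256 µg/ml (glycosides). Overnight 37 °C NB2 cultures diluted 1 in 10^4 in saline and added to the dilutions. Incubation at 37 °C with agitation, OD read every 15 min; MIC is the lowest concentration preventing any OD rise after 18 h.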

[2] = system: Citrobacter freundii; test: Antibacterial activity against Citrobacter freundii OCC 851 after 18 hrs; format: functional; details: OCC 851, 18 h; summary of the method: as §1
[3] = system: Cronobacter sakazakii; test: Antibacterial activity against Cronobacter sakazakii 29544 after 18 hrs; format: functional; details: Cronobacter sakazakii, 29544, 18 h; summary of the method: as §1
[4] = system: Klebsiella aerogenes; test: Antibacterial activity against Enterobacter aerogenes ATCC 13048 after 18 hrs; format: functional; details: ATCC 13048, 18 h; summary of the method: as §1
[5] = Antibacterial activity against Enterobacter cloacae ATCC 13047 after 18 hrs; format: functional, Enterobacter cloacae subsp. cloacae; details: ATCC 13047, 18 h; summary of the method: as §1
[6] = system: Escherichia coli; test: Antibacterial activity against Escherichia coli ATCC 8739 after 18 hrs; format: functional; details: ATCC 8739, 18 h; summary of the method: as §1
[7] = system: Escherichia coli; test: Antibacterial activity against Escherichia coli ATCC 10536 after 18 hrs; format: functional; details: ATCC 10536, 18 h; summary of the method: as §1
[8] = system: Escherichia coli; test: Antibacterial activity against Escherichia coli ATCC 11775 after 18 hrs; format: functional; summary of the method: as §1
[9] = system: Escherichia coli; test: Antibacterial activity against Escherichia coli ATCC 25922 after 18 hrs; format: functional; details: ATCC 25922, 18 h; summary of the method: as §1
[10] = system: Escherichia coli; test: Antibacterial activity against Escherichia coli ATCC 35218 after 18 hrs; format: functional; details: ATCC 35218, 18 h; summary of the method: as §1
[11] = system: Escherichia coli; test: Antibacterial activity against Escherichia coli 700728 after 18 hrs; format: functional; details: Escherichia coli, 700728, 18 h; summary of the method: as §1
[12] = system: Escherichia coli; test: Antibacterial activity against Escherichia coli NCTC 13216 after 18 hrs; format: functional; details: NCTC 13216, 18 h; summary of the method: as §1
[13] = system: Escherichia coli; test: Antibacterial activity against Escherichia coli OCC 122 after 18 hrs; format: functional; details: OCC 122, 18 h; summary of the method: as §1
[14] = system: Escherichia hermannii; test: Antibacterial activity against Escherichia hermannii 33650 after 18 hrs; format: functional; details: Atlantibacter hermannii, 33650, 18 h; summary of the method: as §1
[15] = system: Hafnia alvei; test: Antibacterial activity against Hafnia alvei 13337 after 18 hrs; format: functional; details: Hafnia alvei, 13337, 18 h; summary of the method: as §1
[16] = system: Klebsiella aerogenes; test: Antibacterial activity against Klebsiella aerogenes NCTC 8167 after 18 hrs; format: functional; details: NCTC 8167, 18 h; summary of the method: as §1
[17] = system: Klebsiella pneumoniae; test: Antibacterial activity against Klebsiella pneumoniae ATCC 10031 after 18 hrs; format: functional; details: ATCC 10031, 18 h; summary of the method: as §1
[18] = system: Proteus mirabilis; test: Antibacterial activity against Proteus mirabilis ATCC 12453 after 18 hrs; format: functional; details: ATCC 12453, 18 h; summary of the method: as §1
[19] = system: Proteus vulgaris; test: Antibacterial activity against Proteus vulgaris OCC 195 after 18 hrs; format: functional; details: OCC 195, 18 h; summary of the method: as §1
[20] = system: Pseudomonas aeruginosa; test: Antibacterial activity against Pseudomonas aeruginosa ATCC 27853 after 18 hrs; format: functional; details: ATCC 27853, 18 h; summary of the method: as §1
[21] = system: Klebsiella pneumoniae; test: Antibacterial activity against Klebsiella pneumoniae ATCC 13883 after 18 hrs; format: functional; details: ATCC 13883, 18 h; summary of the method: as §1
[22] = system: Citrobacter freundii; test: Antibacterial activity against Citrobacter freundii 8090 after 18 hrs; format: functional; details: Citrobacter freundii, 8090, 18 h; summary of the method: as §1
[23] = system: Serratia marcescens; test: Antibacterial activity against Serratia marcescens OCC 217 after 18 hrs; format: functional; details: OCC 217, 18 h; summary of the method: as §1
[24] = system: Bacillus cereus; test: Antibacterial activity against Bacillus cereus ATCC 14579 after 18 hrs; format: functional; details: ATCC 14579, 18 h; summary of the method: as §1
[25] = system: Bacillus subtilis; test: Antibacterial activity against Bacillus subtilis NCTC 10073 after 18 hrs; format: functional; details: NCTC 10073, 18 h; summary of the method: as §1
[26] = system: Enterococcus faecalis; test: Antibacterial activity against Enterococcus faecalis ATCC 29212 after 18 hrs; format: functional; details: ATCC 29212, 18 h; summary of the method: as §1
[27] = system: Enterococcus faecalis; test: Antibacterial activity against Enterococcus faecalis ATCC 33186 after 18 hrs; format: functional; details: ATCC 33186, 18 h; summary of the method: as §1
[28] = system: Enterococcus faecium; test: Antibacterial activity against Enterococcus faecium ATCC 19434 after 18 hrs; format: functional; details: ATCC 19434, 18 h; summary of the method: as §1

MIC [1]: > 256 µg/mL
MIC [2]: 64 µg/mL (≈ 142 µM)
MIC [3]: 128 µg/mL (≈ 283 µM)
MIC [4]: 32 µg/mL (≈ 70.8 µM)
MIC [5]: 8 µg/mL (≈ 17.7 µM)
MIC [6]: 4 to 64 µg/mL (≈ 8.86 to 142 µM)
MIC [7]: 4 to 64 µg/mL (≈ 8.86 to 142 µM)
MIC [8]: 4 to 64 µg/mL (≈ 8.86 to 142 µM)
MIC [9]: 4 to 64 µg/mL (≈ 8.86 to 142 µM)
MIC [10]: 4 to 64 µg/mL (≈ 8.86 to 142 µM)
MIC [11]: 4 to 64 µg/mL (≈ 8.86 to 142 µM)
MIC [12]: 4 to 64 µg/mL (≈ 8.86 to 142 µM)
MIC [13]: 4 to 64 µg/mL (≈ 8.86 to 142 µM)
MIC [14]: 16 µg/mL (≈ 35.4 µM)
MIC [15]: 4 µg/mL (≈ 8.86 µM)
MIC [16]: 32 µg/mL (≈ 70.8 µM)
MIC [17]: 4 µg/mL (≈ 8.86 µM)
MIC [18]: 16 µg/mL (≈ 35.4 µM)
MIC [19]: 32 µg/mL (≈ 70.8 µM)
MIC [20]: > 256 µg/mL
MIC [21]: 4 µg/mL (≈ 8.86 µM)
MIC [22]: 64 µg/mL (≈ 142 µM)
MIC [23]: > 256 µg/mL
MIC [24]: 256 µg/mL (≈ 567 µM)
MIC [25]: 128 µg/mL (≈ 283 µM)
MIC [26]: 256 µg/mL (≈ 567 µM)
MIC [27]: 256 µg/mL (≈ 567 µM)
MIC [28]: 256 µg/mL (≈ 567 µM)
Compound: OC[C@H]1O[C@H](Oc2cc(Cl)ccc2Oc2ccc(Cl)cc2Cl)[C@@H](O)[C@@H](O)[C@@H]1O
